In paper PMC3023924 (Bioorganic & medicinal chemistry, 2010):
Structures can show the parent of a compound that is named as a salt.

Key:
[1] = molecular target: T1, human dopamine transporter (hDAT) (Homo sapiens, UniProt Q01959); test: [3H]-dopamine uptake inhibition at hDAT N2A neuroblastoma cells; assay type: cell-based; conditions: Table 1
[2] = molecular target: T1, human dopamine transporter (hDAT); test: [3H]-WIN-35,428 binding inhibition at hDAT N2A neuroblastoma cells; conditions: from Ki values
DAT = conditions: cited from earlier work; for IC50: read-out: DAT IC50 for inhibition of [3H]-WIN-35,428 binding
[3] = Storage stability of radioligand by HPLC; assay type: physicochemical; conditions: 20 weeks at −20 °C in the dark
Summary of the method: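 The radioiodinated test compound was made by Chloramine-T iododestannylation and purified by reversed-phase HPLC (C-18, 8 × 100 mm, 6 μm; 3 mL/min; MeOH 35%/CH₃CN 35%/aqueous 30% with Et₃N 2.1% v/v and HOAc 2.8% v/v; radioactivity plus UV 254 nm detection). It was then trapped on a C-18 cartridge and eluted with MeOH. The storage period spanned more than two ¹²⁵I half-lives.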

6Xhis-hDAT = 6Xhis-hDAT (Homo sapiens, UniProt Q01959); test: DAT photoaffinity labeling with [125I]-; assay type: binding; conditions: HEK hDAT cells; 30 nM, UV 254 nm, immunoprecipitation (not shown)
[4] = tested on: adult attention-deficit hyperactivity disorder (ADHD); conditions: immediate-release and long-acting preparations; cited from earlier work
rat striatal DAT = rat striatal DAT (Rattus norvegicus, UniProt P23977); test: DAT photoaffinity labeling with [125I]-; assay type: binding; conditions: 30 nM [125I]-(±)-3a; 10 μM or 100 μM competitor; band density vs. control
rDAT = conditions: pattern previously seen; cited from earlier work

T1 sequence (Q01959 whole entry): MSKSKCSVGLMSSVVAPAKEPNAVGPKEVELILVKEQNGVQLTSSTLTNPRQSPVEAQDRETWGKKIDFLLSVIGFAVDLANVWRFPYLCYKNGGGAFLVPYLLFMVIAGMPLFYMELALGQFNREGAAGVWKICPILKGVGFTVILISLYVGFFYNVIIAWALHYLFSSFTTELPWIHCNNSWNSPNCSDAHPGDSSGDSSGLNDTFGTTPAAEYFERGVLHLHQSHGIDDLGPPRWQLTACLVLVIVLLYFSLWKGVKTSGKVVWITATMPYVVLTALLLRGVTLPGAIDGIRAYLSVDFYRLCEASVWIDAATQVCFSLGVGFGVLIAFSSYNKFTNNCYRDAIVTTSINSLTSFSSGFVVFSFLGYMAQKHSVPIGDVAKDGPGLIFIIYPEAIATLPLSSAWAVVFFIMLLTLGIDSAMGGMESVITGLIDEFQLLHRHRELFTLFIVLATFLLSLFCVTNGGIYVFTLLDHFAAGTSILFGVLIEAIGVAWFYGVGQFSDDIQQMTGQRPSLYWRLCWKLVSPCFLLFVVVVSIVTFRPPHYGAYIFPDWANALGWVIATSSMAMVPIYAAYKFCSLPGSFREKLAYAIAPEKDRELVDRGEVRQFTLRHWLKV
rat striatal DAT, sequence (P23977 whole entry): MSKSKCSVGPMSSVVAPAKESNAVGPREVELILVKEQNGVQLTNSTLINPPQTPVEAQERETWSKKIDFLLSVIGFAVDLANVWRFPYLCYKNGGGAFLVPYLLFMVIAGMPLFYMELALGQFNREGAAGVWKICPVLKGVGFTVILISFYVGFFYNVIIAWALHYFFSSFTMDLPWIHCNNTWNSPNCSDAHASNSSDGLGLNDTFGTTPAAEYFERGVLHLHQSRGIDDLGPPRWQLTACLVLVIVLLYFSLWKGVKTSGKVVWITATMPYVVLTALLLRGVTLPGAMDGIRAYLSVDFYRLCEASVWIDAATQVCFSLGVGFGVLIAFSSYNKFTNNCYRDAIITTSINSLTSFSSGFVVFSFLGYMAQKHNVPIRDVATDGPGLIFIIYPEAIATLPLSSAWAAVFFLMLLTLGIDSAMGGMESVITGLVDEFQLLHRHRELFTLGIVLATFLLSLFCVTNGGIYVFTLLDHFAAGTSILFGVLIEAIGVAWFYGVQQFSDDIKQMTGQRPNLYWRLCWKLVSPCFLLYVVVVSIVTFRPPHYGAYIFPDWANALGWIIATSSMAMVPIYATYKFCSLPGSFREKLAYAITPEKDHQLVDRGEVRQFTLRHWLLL
6Xhis-hDAT, sequence (Q01959 whole entry): as the sequence (Q01959 whole entry) above

## COC(=O)[C@H](c1ccc(I)cc1)[C@H]1CCCCN1 (racemic) [(±)-1b, (±)-threo-4-Iodomethylphenidate Hydrochloride]
[1]
  comparison of binding and uptake inhibition values: essentially the same value for binding and uptake inhibition
[2]
  improvement in DAT affinity versus methylphenidate: approximately two-fold
DAT; previous pharmacological results
  higher DAT affinity versus methylphenidate: ~ 6 fold
DAT
  IC50: 14 ± 0.1 nM

## COC(=O)[C@H](c1cccc(I)c1)[C@H]1CCCCN1 (racemic) [(±)-1f, (±)-threo-3-Iodomethylphenidate Hydrochloride]
[2]
  improvement in DAT affinity versus methylphenidate: ~ 5.5 fold

## COC(=O)C(c1ccc([125I])cc1)[C@H]1CCCCN1Cc1ccc(N=[N+]=[N-])cc1 (mixture of isomers) [[^125I]-(±)-3a, [^125I]-(±)-threo-N-(p-Azido-benzyl)-4-iodomethylphenidate]
[3]
  radiochemical purity after storage: about 80%
6Xhis-hDAT
  irreversible incorporation into DAT (labeled protein of ~80 kDa): demonstrating the incorporation of [^125I]-(±)-3a into the DAT

## Fc1ccc(C(OCCN2CCN(CCCc3ccccc3)CC2)c2ccc(F)cc2)cc1 [GBR-12,909]
rDAT
  comparison of binding and uptake inhibition values: essentially the same value for binding and uptake inhibition

## CN1[C@@H]2CC[C@H]1C[C@@H](OC(c1ccccc1)c1ccccc1)C2 [benztropine]
rDAT
  comparison of binding and uptake inhibition values: essentially the same value for binding and uptake inhibition

## COC(=O)[C@H]1[C@@H](c2ccc(F)cc2)C[C@@H]2CC[C@H]1N2C [β-CFT, (−)-2-β-carbomethoxy-3-β-(4-fluorophenyl)tropane]
Rat striatal DAT
  block of [125I]-(±)-3a incorporation into DAT: 75–90%
